# KCNQ1 block: blocks the human KCNQ1 potassium channel. B-score at 10 µM. 310,000 tested, 1.3% active. CHO-K1 KCNQ1, FluxOR thallium flux fluorescence; stronger effect = higher value. AID 2642. P51787;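 active = compounds whose thallium flux B-score, printed positive for inhibition, exceeds three library SD while starting fluorescence stays within three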;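 also: channel opened by potassium depolarization with thallium stimulus after 20 min compound exposure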
# Target sequence (P51787 whole entry, looked up): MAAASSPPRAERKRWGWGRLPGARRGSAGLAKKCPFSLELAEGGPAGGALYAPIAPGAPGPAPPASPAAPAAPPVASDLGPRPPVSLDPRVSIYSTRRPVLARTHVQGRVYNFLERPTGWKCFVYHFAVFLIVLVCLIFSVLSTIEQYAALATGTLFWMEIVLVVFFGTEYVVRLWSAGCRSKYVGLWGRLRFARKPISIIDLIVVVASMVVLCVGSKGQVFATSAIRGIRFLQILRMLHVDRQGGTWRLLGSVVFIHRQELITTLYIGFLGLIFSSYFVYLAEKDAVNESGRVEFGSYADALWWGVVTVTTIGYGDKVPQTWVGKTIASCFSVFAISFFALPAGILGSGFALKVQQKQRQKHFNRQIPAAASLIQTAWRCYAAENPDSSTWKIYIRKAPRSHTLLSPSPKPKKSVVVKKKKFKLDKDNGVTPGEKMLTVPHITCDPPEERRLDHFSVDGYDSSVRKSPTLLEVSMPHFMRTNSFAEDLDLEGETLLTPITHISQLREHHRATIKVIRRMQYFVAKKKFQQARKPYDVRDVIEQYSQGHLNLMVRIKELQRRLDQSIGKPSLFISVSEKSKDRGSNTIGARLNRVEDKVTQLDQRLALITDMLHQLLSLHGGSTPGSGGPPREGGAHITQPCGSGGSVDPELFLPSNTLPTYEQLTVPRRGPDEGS
# KCNQ1 pot: potentiates or activates the human KCNQ1 potassium channel; 310,000 tested, 0.35% active; P51787; AID 2648; CHO-K1 KCNQ1, thallium flux FluxOR fluorescence; stronger effect = higher value; B-score at 10 µM;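 active = fluorescence ratio B-score, a plate-corrected score, at least three library SD, with initial intensity B-score within 5 SD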
#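 Assay system: CHO-K1 cells stably expressing KCNQ1. Medium: assay buffer for compound exposure, DMSO matched across wells. Timing: 37 °C overnight plating, 90-min dark dye load, 20-min compound pretreatment. Signal: kinetic FluxOR fluorescence, 10 s baseline plus 110 s post-stimulus.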
# hERG protect: compounds protecting human hERG from proarrhythmic drug block | Q12809 | CHO-hERG, FluxOR thallium flux, dofetilide IC70 present | activation (rescue from dofetilide block), less the hit threshold, % at 10 µM | 310,000 tested, 0.51% active | AID 1511;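 active = activation above the mean of controls blocked by dofetilide plus 5 SD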;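 also: thallium influx through hERG after potassium depolarization seen as dye fluorescence rise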
# KCNK3 inh: human KCNK3 channel inhibition, primary screen | CHO-KCNK3 thallium flux, FluxOR fluorescence; stronger effect = lower value | B-score at 10 µM | 340,000 tested, 0.84% active;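 active = B-score under library mean minus 4 SD, starting fluorescence ratio at most library mean plus 5 SD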;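 also: more negative B-score means stronger inhibition of thallium flux through KCNK3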
# KCNK9 block: human KCNK9 channel inhibition. Q9NPC2. HEK293 KCNK9, FluxOR thallium flux fluorescence; stronger effect = lower value. B-score at 10 µM. 310,000 tested, 1.2% active;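 active = ratio B-score over 3 SD below the library mean, with starting fluorescence within 5 SD of its mean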;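 also: negative B-score means less thallium flux so channel inhibition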
# Kir21 inh: Kir2.1 (mouse) channel inhibition; P35561; HEK293-Kir2.1, FluxOR thallium flux fluorescence; stronger effect = lower value; B-score at 10 µM; 310,000 tested, 0.85% active;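 active = fluorescence ratio B-score at or below minus 3 SD of library scores, with starting-brightness B-score within 2 SD, cut at about -4.2 in these data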;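 also: channel flux triggered by added potassium and thallium sulfate stimulus; B-score of peak minus minimum fluorescence over baseline after thallium stimulus; more negative B-score means stronger Kir2.1 block with less thallium influx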
# Numbers stand for hits; i = inactive; nt = no result shown. In the library only some 3.8% were active in any assay of this set; here they are far more common.
SMILES,KCNQ1 block,KCNQ1 pot,hERG protect,KCNK3 inh,KCNK9 block,Kir21 inh
Fc1ccc(Nc2c3c(nc4ccccc24)CCC3)cc1,i,i,i,i,i,-5.1
CCn1cc(C2N3CC4(C)CN2CC(C)(C3)C4=O)c2ccccc21 (centres undefined),i,i,i,i,i,i
O=C(NC(=S)Nc1nc2c(s1)CCCC2)c1ccccc1,i,i,i,i,i,i
CCC(Sc1ncccc1C(=O)Oc1cccc([N+](=O)[O-])c1)C(=O)Nc1ccccc1OC (centres undefined),i,i,i,i,-7.9,i
CN1C(=O)C2C3c4ccccc4C(c4ccccc43)[C@@H]2C1=O (some centres undefined),i,i,i,i,i,i
CCN1C=C(Cc2cccs2)C2=C(C1)C(c1cccs1)C(C#N)=C(N)O2 (centres undefined),i,i,i,-9,-7.4,i
CC1(C)SC(=S)N(/N=C/c2ccccc2O)C1N(O)C(=O)Nc1ccccc1 (centres undefined),8,i,i,i,i,i
CCN(CC)CCCCNc1ncc2cc(-c3cc(OC)cc(OC)c3)c(NC(=O)NC(C)(C)C)nc2n1,i,i,i,i,i,i
COc1ccc(N2CCN(C(c3cccs3)C(C)NC(=O)C(=O)N3CCCC3)CC2)cc1 (centres undefined),i,i,i,i,i,i
N#CC1=C(N)OC2=C(CCc3ccccc32)C1c1ccccc1Cl (centres undefined),i,i,i,i,-7.59,i
COc1ccccc1-c1cn[nH]c1-c1ccc(OCc2ccc(F)cc2)cc1O,6,i,i,i,i,i
Cc1ccc2c(c1)[C@H]1[C@H](CO2)[C@H](c2ccccc2)[C@]2(C)C(=O)N(C)CC(=O)N12,nt,nt,nt,i,nt,nt
O=c1[nH]c(=O)n(C(c2ccccc2)(c2ccccc2)c2ccccc2)cc1N(CCO)CCO,nt,nt,nt,i,nt,nt
O=C1c2ccccc2C(Nc2ccccc2)N1c1cccnc1 (centres undefined),i,i,i,i,i,i
CCN1/C(=C/C=C/C=C/C=C/c2sc3ccccc3[n+]2CC)Sc2ccccc21,i,i,i,i,i,i
COC(=O)c1cn(C(=O)c2cc(Cl)ccc2Cl)c2ccccc12,i,i,i,i,i,i
CN(C)S(=O)(=O)c1ccc(N2CCCC2)c(C(=O)Nc2ccccc2N2CCOCC2)c1,nt,nt,nt,i,nt,nt
COc1ccc(F)c(CN2CCC(n3nccc3NC(=O)C3CCOC3)CC2)c1 (centres undefined),i,i,i,i,i,i
COc1ccccc1NC(=S)N1CCN(c2cccc(C)c2C)CC1,i,i,i,i,i,i
Nc1nc(-c2cccs2)c(CC(=O)O)s1,i,i,i,i,i,i
Cc1cc(O)c2c(c1)C(=O)c1cc(O)cc(O)c1C2=O,6,i,i,i,i,i
CCCOc1ccc(/C(O)=C2/C(=O)C(=O)N(CCCn3ccnc3)C2c2ccco2)cc1 (centres undefined),i,i,6.8,i,i,i
Cc1ccc(C(=O)OCn2ncc(Cl)c(Cl)c2=O)cc1,i,10,i,i,i,i
CCN(CC)S(=O)(=O)c1ccc(-n2c(=O)c(C(C)C)c(C)n2C)cc1,i,i,i,i,i,i
Cc1nc(CS(=O)(=O)c2ccc(Cl)cc2)cc(Sc2ccc(Cl)cc2)n1,i,i,i,i,-6.6,-4.8
SMILES,KCNQ1 block,KCNQ1 pot,hERG protect,KCNK3 inh,KCNK9 block,Kir21 inh
CC[n+]1ccccc1/C=C1\Sc2ccc(C)cc2N1C,7,i,i,i,i,i
COc1cccc(C(=O)Nc2ccc(C(=O)c3ccccc3)cc2)c1,i,i,i,i,-7.7,i
COc1ccc(COC(=O)CCNC(=O)c2ccc(Cl)cc2)cc1,i,i,i,i,i,i
O=S(=O)(c1ccc(Cl)nc1)N1CCN(Cc2ccc3c(c2)OCO3)CC1,i,i,i,i,i,i
CCOC(=O)c1[nH]cnc1C(=O)N1CCC(C)CC1,nt,nt,nt,i,nt,nt
N=c1c2c(-c3ccccc3)c(-c3ccccc3)n(Cc3ccco3)c2ncn1CCO,i,i,i,i,i,-9.9
COc1ccc(NC(=O)CSc2c3c(nc4ccccc24)CCCC3)c(OC)c1,i,i,i,i,i,-4.7
COc1ccc(-n2nc(C(=O)NCC(=O)NC3CCCCC3)c3ccccc3c2=O)cc1,i,i,i,i,i,i
COc1ccc(-c2nc(-c3cccs3)c(-c3cccs3)[nH]2)cc1OC,7,i,i,i,i,i
CCCCn1c(N)c(N(CCOC)C(=O)c2ccc(-c3ccc(C(C)=O)cc3)o2)c(=O)[nH]c1=O,i,i,i,i,i,i
CC(C)N1C(=O)/C(=C/c2nc3ccccc3c(=O)n2-c2ccccc2)c2ccccc21,6,i,i,i,i,i
CC(NC(=S)Nc1ccc(F)cc1)c1ccccc1 (centres undefined),i,i,i,i,i,i
Fc1ccc(C(CCNCc2ccccn2)c2ccc(Cl)cc2)cc1 (centres undefined),i,i,i,i,i,-6.44
O=S(=O)(Cc1cc(Oc2ccccc2)nc(-c2ccccc2)n1)c1ccccc1,i,i,i,i,i,i
OC(CNCC(c1ccc(Cl)cc1Cl)c1c[nH]c2ccccc12)c1ccccc1 (centres undefined),i,i,40,i,i,i
COc1ccc(CNC(=O)c2csc(Cc3ccc(Cl)cc3)n2)cc1,i,i,i,i,i,-9.03
CCN(CC)S(=O)(=O)c1ccc(N2CCN(CCOc3ccc(OC)cc3)CC2)nc1,i,i,i,i,i,i
Cn1cc(/C=C/c2cc[n+](C)cc2)c2cc(Cl)ccc21,12,i,i,i,i,i
O=C(NCc1nc2ccccc2[nH]1)c1ccc(Cl)c(S(=O)(=O)N2CCCC2)c1,i,i,i,i,i,i
CN(CCNC(=O)c1ccc(CS(=O)(=O)c2ccc(Br)cc2)o1)CCc1ccccc1,i,i,i,i,i,-4.9
COc1cc(C2Nc3ccccc3C(=O)N2c2ccccc2)c(Br)cc1OCC(=O)O (centres undefined),i,i,i,i,i,i
CCCC(=O)OCCNc1cc(Sc2nccn2C)c2nonc2c1[N+](=O)[O-],i,i,i,i,i,-6.3
Cc1c(Cc2ccccc2)c(=O)oc2cc(OCC(=O)NC(Cc3ccc(Cl)cc3)C(=O)O)ccc12 (centres undefined),i,i,i,i,-7.3,i
Cc1ccc2nc3c(c(Nc4ccccc4)c2c1)CCC3,i,i,i,i,i,-4.37
CC12CCC(=O)N1C(C(=O)NCc1ccc(Cl)cc1Cl)CS2 (centres undefined),i,i,i,i,i,i
SMILES,KCNQ1 block,KCNQ1 pot,hERG protect,KCNK3 inh,KCNK9 block,Kir21 inh
O=C(NNC(=O)c1cc(-c2cccnc2)nc2ccccc12)Nc1ccc(Cl)cc1,12,i,i,i,i,i
COc1ccc(CCN(C)CC(O)COC(c2ccc(F)cc2)c2ccc(F)cc2)cc1OC (centres undefined),i,i,i,i,i,i
Brc1nnc2n1-c1ccccc1Sc1ccccc1-2,i,i,i,i,i,-6
COC(=O)c1sccc1NC(=O)c1cc2c(s1)CCCC2,i,i,i,i,-6.7,i
CCc1nc(C)cn1S(=O)(=O)c1cc(F)ccc1OC,i,i,i,i,i,i
O=C(c1nc2n(n1)C(c1ccc(Cl)cc1)C=C(c1ccccc1)N2)N1CCOCC1 (centres undefined),i,i,i,i,-6.8,i
CCOc1cc(CNCCO)cc(Br)c1OCc1ccc(Cl)cc1,i,i,i,i,i,-18
COC(=O)C1=C(C)N(Cc2ccccc2)C(=NCc2cccc(C(F)(F)F)c2)N[C@H]1c1cccc(C(F)(F)F)c1,nt,nt,nt,i,nt,nt
NC(=O)CCN1CCN(CCOC2Cc3cc(Cl)ccc3Sc3ccccc32)CC1 (centres undefined),i,i,i,i,i,-6.4

# Screening results (PubChem)
